Test results as given in ChEMBL document CHEMBL2396594, “Designing allosteric regulators of thrombin. Exosite 2 features multiple subsites that can be targeted by sulfated small molecules for inducing inhibition” (J Med Chem, 2013).
Calls of active or inactive are those of the source. The calls are words filed in the database; no cut-off is given here. Where a SMILES comes first, the peptide text is derived from it. [ ]: non-standard residue; d: D form. pY = N[C@@H](Cc1ccc(OP(=O)(O)O)cc1)C(=O)O

Tests used:
[1] = target: Coagulation factor X (Homo sapiens) (UniProt P00742); assay: Inhibition of human factor 10a at 365 uM
Chain of Coagulation factor X (Homo sapiens) (P00742 41-179 limits assumed): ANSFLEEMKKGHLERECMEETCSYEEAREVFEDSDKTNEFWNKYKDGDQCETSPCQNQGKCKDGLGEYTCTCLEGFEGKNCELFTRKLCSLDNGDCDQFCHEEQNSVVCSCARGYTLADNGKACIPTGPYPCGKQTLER
Chain of Coagulation factor X (Homo sapiens) (P00742 235-488 limits assumed): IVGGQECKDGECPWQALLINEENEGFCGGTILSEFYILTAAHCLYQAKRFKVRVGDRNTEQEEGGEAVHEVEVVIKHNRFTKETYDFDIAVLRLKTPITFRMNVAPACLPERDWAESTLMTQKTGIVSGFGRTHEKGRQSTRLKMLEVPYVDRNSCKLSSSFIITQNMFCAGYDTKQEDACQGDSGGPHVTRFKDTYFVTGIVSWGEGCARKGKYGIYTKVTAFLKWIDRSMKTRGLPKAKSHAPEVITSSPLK

[2] = species on record: Homo sapiens; assay: Inhibition of human plasma alpha-thrombin assessed as spectrozyme TH hydrolysis at 1 to 900 uM preincubated for 10 mins by spectrophotometric analysis relative to control; type: cell-free
Summary of the method: (§1)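 Human plasma α-thrombin (5 nM final) with inhibitor (1−900 μM final) in 20 mM Tris-HCl pH 7.4, 100 mM NaCl, 2.5 mM CaCl2, 0.1% PEG8000, PEG20000-coated cuvettes, 10 min. Spectrozyme TH then added (30 μM final). Initial rate from A405 increase. Residual activity fitted by logistic equation with floating Hill slope, Y0, YM to give IC50.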

[3] = (§2) Inhibition of human plasma alpha-thrombin assessed as spectrozyme TH hydrolysis preincubated for 10 mins by spectrophotometric analysis; type: cell-free; summary of the method: as §1
[4] = species on record: Homo sapiens; assay: as §2; type: cell-free; summary of the method: as §1
[5] = target: Prothrombin (Homo sapiens, UniProt P00734); assay: Binding affinity to thrombin exosite-2 (unknown origin)
[6] = species on record: Homo sapiens; assay: Binding affinity to human plasma alpha-thrombin exosite-2 using spectrozyme TH as substrate after overnight incubation at 25 degC by spectrophotometric analysis; type: cell-free

| Compound | inhibition [1] | Efficacy [2] | IC50 ([3]; read-out: IC50) | IC50 ([3]; read-out: pIC50 (converted)) | inhibition [4] | K [5] | K [6] |
| --- | --- | --- | --- | --- | --- | --- | --- |
| CCOC(=O)c1c(C)oc2cc(OC)c(OCc3oc4cc(OC)c(OCc5oc6cc(OC)c(OS(=O)(=O)O)cc6c5C(=O)OC(C)(C)C)cc4c3C(=O)OCC)cc12 | inactive | 94% | 165 µM | 166 µM | – | – | – |
| N=C(N)NCCC[C@H](NC(=O)[C@@H]1CCCN1C(=O)[C@H](N)Cc1ccccc1)C(=O)CCl | – | – | – | – | Active | – | – |
| CC(C)C[C@H](NC(=O)[C@H](CC(=O)O)NC(=O)[C@H](CC(=O)O)NC(=O)[C@H](CCC(=O)O)NC(=O)[C@@H]1CCCN1C(=O)[C@H](Cc1ccc(OP(=O)(O)O)cc1)NC(=O)[C@H](CC(C)C)NC(=O)[C@H](CO)NC(=O)[C@H](CC(=O)O)NC(=O)[C@H](Cc1ccc(OP(=O)(O)O)cc1)NC(=O)[C@H](CCC(=O)O)NC(=O)[C@@H](NC(=O)[C@H](CCC(=O)O)NC(=O)[C@H](C)NC(=O)[C@@H]1CCCN1C(=O)[C@H](Cc1cnc[nH]1)NC(=O)[C@H](CCC(=O)O)NC(=O)[C@@H]1CCCN1C(=O)[C@H](CCCNC(=N)N)NC(=O)[C@@H](N)C(C)C)[C@@H](C)O)C(=O)O (H-VRPEHPAETE[pY]DSL[pY]PEDDL-OH) | – | – | – | – | – | 0.6 µM | – |
| CCOC(=O)c1c(COc2cc3c(C(=O)OCC)c(COc4cc5c(C(=O)O)c(C)oc5cc4OC)oc3cc2OC)oc2cc(OC)c(O)cc12 | inactive | – | > 500 µM | – | – | – | – |
| CCOC(=O)c1c(C)oc2cc(OC)c(OCc3oc4cc(OC)c(OCc5oc6cc(OC)c(OS(=O)(=O)O)cc6c5C(=O)OCCOC)cc4c3C(=O)OCC)cc12 | inactive | – | > 500 µM | – | – | – | – |
| O=C(O)C1=C[C@H](O)[C@@H](OS(=O)(=O)O)[C@H](O[C@H]2[C@H](O)[C@@H](NS(=O)(=O)O)[C@@H](O[C@H]3[C@H](O)[C@@H](OS(=O)(=O)O)[C@H](O[C@H]4[C@H](O)[C@@H](NS(=O)(=O)O)[C@@H](O[C@H]5[C@H](O)[C@@H](OS(=O)(=O)O)[C@H](O[C@H]6[C@H](O)[C@@H](NS(=O)(=O)O)[C@@H](O[C@H]7[C@H](O)[C@@H](OS(=O)(=O)O)[C@H](O[C@H]8[C@H](O)[C@@H](NS(=O)(=O)O)[C@@H](O)O[C@@H]8COS(=O)(=O)O)O[C@H]7COS(=O)(=O)O)O[C@@H]6COS(=O)(=O)O)O[C@H]5COS(=O)(=O)O)O[C@@H]4COS(=O)(=O)O)O[C@H]3COS(=O)(=O)O)O[C@@H]2COS(=O)(=O)O)O1 | – | – | – | – | – | – | 2.7 µM |
| CCOC(=O)c1c(C)oc2cc(OC)c(OCc3oc4cc(OC)c(OCc5oc6cc(OC)c(OCc7oc8cc(OC)c(OS(=O)(=O)C(C)(C)C)cc8c7C(=O)OCC)cc6c5C(=O)OCC)cc4c3C(=O)OCC)cc12 | inactive | – | – | – | – | – | – |

Second part, the compound after the results:

| inhibition [1] | Efficacy [2] | IC50 ([3]; read-out: IC50) | IC50 ([3]; read-out: pIC50 (converted)) | inhibition [4] | K [5] | K [6] | Compound |
| --- | --- | --- | --- | --- | --- | --- | --- |
| inactive | 43% | 5.8 µM | 5.89 µM | – | – | – | CCOC(=O)c1c(C)oc2cc(OC)c(OCc3oc4cc(OC)c(OCc5oc6cc(OCC)c(OS(=O)(=O)O)cc6c5C(=O)OCC)cc4c3C(=O)OCC)cc12 |
| inactive | 49% | 66 µM | 66.1 µM | – | – | – | CCOC(=O)c1c(COc2cc3c(C(=O)O)c(C)oc3cc2OC)oc2cc(OC)c(OCc3oc4cc(OC)c(OS(=O)(=O)O)cc4c3C(=O)OCC)cc12 |
| – | 91% | 154 µM | 155 µM | – | – | – | CCOC(=O)c1c(C)oc2cc(OC)c(OCc3oc4cc(OC)c(OCc5oc6cc(OS(=O)(=O)O)c(OC)cc6c5C(=O)OCC)cc4c3C(=O)OCC)cc12 |
| inactive | 39% | 2 µM | 2.04 µM | – | – | – | CCOC(=O)c1c(C)oc2cc(OC)c(OCc3oc4cc(OC)c(OCc5oc6cc(OC)c(OS(=O)(=O)O)cc6c5C(=O)OC)cc4c3C(=O)OCC)cc12 |
| inactive | 26% | 99 µM | 100 µM | – | – | – | CCOC(=O)c1c(C)oc2cc(OC)c(OCc3oc4cc(OC)c(OCc5oc6cc(OC(C)C)c(OS(=O)(=O)O)cc6c5C(=O)OCC)cc4c3C(=O)OCC)cc12 |
| – | 53% | 31 µM | 30.9 µM | – | – | – | C=CCOC(=O)c1c(C)oc2cc(OC)c(OCc3oc4cc(OC)c(OCc5oc6cc(OC)c(OS(=O)(=O)O)cc6c5C(=O)OCC)cc4c3C(=O)OCC)cc12 |
| – | – | 158 µM | 158 µM | – | – | – | CCOC(=O)c1c(C)oc2cc(OC)c(OCc3oc4cc(OC)c(OCc5oc6cc(OC)c(OCc7oc8cc(OC)c(OS(=O)(=O)O)cc8c7C(=O)OCC)cc6c5C(=O)OCC)cc4c3C(=O)OCC)cc12 |
